Our source for the inhibition values is ChEMBL document CHEMBL4251703, “Linker Variation and Structure-Activity Relationship Analyses of Carboxylic Acid-based Small Molecule STAT3 Inhibitors” (ACS Med Chem Lett, 2018).

SMILES strings stand for the structures. Active and inactive are the calls of the source. The rule behind the calls is not given here.

Chain of Signal transducer and activator of transcription 3 (Mus musculus) (P42227 whole entry): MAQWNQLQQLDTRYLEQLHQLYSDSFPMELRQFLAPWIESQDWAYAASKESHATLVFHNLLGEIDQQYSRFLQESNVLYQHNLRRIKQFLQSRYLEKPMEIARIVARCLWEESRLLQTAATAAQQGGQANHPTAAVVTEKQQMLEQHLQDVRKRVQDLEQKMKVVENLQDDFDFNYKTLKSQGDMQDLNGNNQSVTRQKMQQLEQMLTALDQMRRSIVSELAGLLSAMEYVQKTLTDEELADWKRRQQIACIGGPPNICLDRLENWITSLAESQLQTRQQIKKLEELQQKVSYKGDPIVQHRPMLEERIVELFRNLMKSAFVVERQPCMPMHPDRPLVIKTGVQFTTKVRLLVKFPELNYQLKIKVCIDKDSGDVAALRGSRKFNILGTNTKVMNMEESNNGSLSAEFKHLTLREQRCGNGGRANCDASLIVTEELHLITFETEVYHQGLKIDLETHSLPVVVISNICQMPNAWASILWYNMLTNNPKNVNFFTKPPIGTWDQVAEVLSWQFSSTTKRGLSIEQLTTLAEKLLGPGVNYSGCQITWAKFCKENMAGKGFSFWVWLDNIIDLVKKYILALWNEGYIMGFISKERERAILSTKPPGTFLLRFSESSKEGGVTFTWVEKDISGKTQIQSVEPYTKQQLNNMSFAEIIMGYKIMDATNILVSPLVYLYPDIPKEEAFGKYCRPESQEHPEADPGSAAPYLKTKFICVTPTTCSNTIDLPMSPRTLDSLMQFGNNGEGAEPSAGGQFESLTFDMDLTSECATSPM

This assay deals with Signal transducer and activator of transcription 3 (Mus musculus) (UniProt P42227). Nature of the assay: Inhibition of STAT3 DNA binding activity in mouse NIH/3T3 nuclear extract preincubated for 30 mins followed by [32P]hSIE addition measured after 30 mins by electrophoretic mobility shift assay. Put shortly:
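STAT3 DNA-binding was measured by EMSA using nuclear extracts of equal total protein from v-Src-transformed fibroblasts containing activated STAT3. Extracts were preincubated for 30 min with 0–100 μM compound, then incubated with radiolabeled hSIE probe.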
On the technique in general: In EMSA bound probe runs differently from free probe, usually more slowly.
Regarding `CN([C@H](CO)C(=O)N(Cc1ccc(C2CCCCC2)cc1)c1ccc(C(=O)O)c(O)c1)S(=O)(=O)c1c(F)c(F)c(F)c(F)c1F`, the inhibition entry was “Active”.
For `CN([C@@H](CCO)C(=O)N(Cc1ccc(C2CCCCC2)cc1)c1ccc(C(=O)O)c(O)c1)S(=O)(=O)c1c(F)c(F)c(F)c(F)c1F`, the inhibition result is “inactive”.
For the compound `C[C@H](O)[C@H](C(=O)N(Cc1ccc(C2CCCCC2)cc1)c1ccc(C(=O)O)c(O)c1)N(C)S(=O)(=O)c1c(F)c(F)c(F)c(F)c1F`, the inhibition result is “Active”.
With `C[C@@H](O)[C@@H](C(=O)N(Cc1ccc(C2CCCCC2)cc1)c1ccc(C(=O)O)c(O)c1)N(C)S(=O)(=O)c1c(F)c(F)c(F)c(F)c1F`, the inhibition entry was “inactive”.
As for `CN([C@@H](CC(=O)O)C(=O)N(Cc1ccc(C2CCCCC2)cc1)c1ccc(C(=O)O)c(O)c1)S(=O)(=O)c1c(F)c(F)c(F)c(F)c1F`, the inhibition result is “inactive”.
For the compound `CN(CC(=O)N(Cc1ccc(C2CCCCCC2)cc1)c1ccc(C(=O)O)cc1)S(=O)(=O)c1c(F)c(F)c(F)c(F)c1F`, the inhibition entry was “inactive”.
On to `CN(CC(=O)N(Cc1ccc(C2CCCCC2)cc1)c1ccc(C(=O)O)[n+]([O-])c1)S(=O)(=O)c1c(F)c(F)c(F)c(F)c1F`, for which the inhibition entry is “inactive”.
With `CN(CC(=O)N(Cc1ccc(C2CCCCC2)cc1)c1ccc(C(=O)O)nc1)S(=O)(=O)c1c(F)c(F)c(F)c(F)c1F`, the inhibition result was “inactive”.
On to `CN([C@H](CCO)C(=O)N(Cc1ccc(C2CCCCC2)cc1)c1ccc(C(=O)O)c(O)c1)S(=O)(=O)c1c(F)c(F)c(F)c(F)c1F`, for which the inhibition result is “Active”.
Take `CN(CC(=O)N(Cc1ccc(C2CCNCC2)cc1)c1ccc(C(=O)O)c(O)c1)S(=O)(=O)c1c(F)c(F)c(F)c(F)c1F`: the inhibition result is “inactive”.
In the case of `CN([C@@H](CO)C(=O)N(Cc1ccc(C2CCCCC2)cc1)c1ccc(C(=O)O)c(O)c1)S(=O)(=O)c1c(F)c(F)c(F)c(F)c1F`, the inhibition result was “inactive”.
The value for `CN(CC(=O)N(Cc1ccc(C2CCOCC2)cc1)c1ccc(C(=O)O)cc1)S(=O)(=O)c1c(F)c(F)c(F)c(F)c1F` was “inactive”.
For `CN(CC(=O)N(Cc1ccc(C2CCCCC2)cc1)c1ccc(C(=O)O)c(O)c1)C(=O)c1c(F)c(F)c(F)c(F)c1F`, the inhibition result is “inactive”.
In the case of `CN(CC(=O)N(Cc1ccc(N2CCCCC2)cc1)c1ccc(C(=O)O)cc1)S(=O)(=O)c1c(F)c(F)c(F)c(F)c1F`, the inhibition result is “inactive”.
For `CN(CC(=O)N(Cc1ccc(C2CCOCC2)cc1)c1ccc(C(=O)NO)c(O)c1)S(=O)(=O)c1c(F)c(F)c(F)c(F)c1F`, the inhibition entry was “inactive”.
On to `Cc1cc(N(Cc2ccc(C3CCCCC3)cc2)C(=O)CN(C)S(=O)(=O)c2c(F)c(F)c(F)c(F)c2F)ccc1C(=O)O`, for which the inhibition result was “inactive”.
The value for `C[C@H](C(=O)N(Cc1ccc(C2CCOCC2)cc1)c1ccc(C(=O)[O-])c(O)c1)N(C)S(=O)(=O)c1c(F)c(F)c(F)c(F)c1F.[Na+]` was “inactive”.
For `CN(CC(=O)N(Cc1ccc(C2CCCCC2)cc1)c1ccc(C(=O)O)c(O)c1)Cc1c(F)c(F)c(F)c(F)c1F`, the inhibition entry is “inactive”.
On to `CC[C@H](C(=O)N(Cc1ccc(C2CCC(F)(F)CC2)cc1)c1ccc(C(=O)O)c(O)c1)N(C)S(=O)(=O)c1c(F)c(F)c(F)c(F)c1F`, for which the inhibition result is “inactive”.
For `CN(CC(=O)N(Cc1ccc(C2CCOCC2)cc1)c1ccc(C(=O)O)c(O)c1)S(=O)(=O)c1c(F)c(F)c(F)c(F)c1F`, the inhibition entry was “inactive”.
On to `CN(CC(=O)N(Cc1ccc(C2CCCCC2)cc1)c1nc(C(=O)O)co1)S(=O)(=O)c1c(F)c(F)c(F)c(F)c1F`, for which the inhibition entry is “inactive”.
For `CN([C@H](CO)C(=O)N(Cc1ccc(C2CCCCC2)cc1)c1ccc(C(=O)NO)cc1)S(=O)(=O)c1c(F)c(F)c(F)c(F)c1F` the value was “Active”; for `C[C@H](C(=O)N(Cc1ccc(C2CCCCC2)cc1)c1ccc2c(c1)CNC2=O)N(C)S(=O)(=O)c1c(F)c(F)c(F)c(F)c1F`, “inactive”; for `O=C(O)c1ccc(N(Cc2ccc(C3CCCCC3)cc2)C(=O)[C@H]2CCCN2S(=O)(=O)c2cc(F)cc(F)c2F)cc1O`, “inactive”.
Take `CN(CC(=O)N(Cc1ccc(C2CCC(F)(F)CC2)cc1)c1ccc(C(=O)O)c(O)c1)S(=O)(=O)c1c(F)c(F)c(F)c(F)c1F`: the inhibition result is “inactive”.
The value for `CC[C@@H](C(=O)N(Cc1ccc(C2CCCCC2)cc1)c1ccc(C(=O)O)c(O)c1)N(C)S(=O)(=O)c1c(F)c(F)c(F)c(F)c1F` was “inactive”; that for `CN(CC(=O)N(Cc1ccc(C2CCCCC2)cc1)c1cccc(CC(=O)O)c1)S(=O)(=O)c1c(F)c(F)c(F)c(F)c1F` was “inactive”; that for `CN(CC(=O)N(Cc1ccc(C2CCCCC2)nc1)c1ccc(C(=O)O)c(O)c1)S(=O)(=O)c1c(F)c(F)c(F)c(F)c1F` was “inactive”.
Take `C[C@H](C(=O)N(Cc1ccc(C2CCCCC2)cc1)c1c(F)cc(C(=O)O)cc1F)N(C)S(=O)(=O)c1c(F)c(F)c(F)c(F)c1F`: the inhibition result was “inactive”.
On to `CN([C@H](CO)C(=O)N(Cc1ccc(C2CCCCC2)cc1)c1ccc(C(=O)O)cc1)S(=O)(=O)c1c(F)c(F)c(F)c(F)c1F`, for which the inhibition result is “Active”.
Turning to `CN(CC(=O)N(Cc1ccc(C2=CCCCCC2)cc1)c1ccc(C(=O)O)cc1)S(=O)(=O)c1c(F)c(F)c(F)c(F)c1F`, the inhibition result was “inactive”.
For the compound `CN([C@@H](CN)C(=O)N(Cc1ccc(C2CCCCC2)cc1)c1ccc(C(=O)O)c(O)c1)S(=O)(=O)c1c(F)c(F)c(F)c(F)c1F`, the inhibition result is “inactive”.
In the case of `CN([C@H](CN)C(=O)N(Cc1ccc(C2CCCCC2)cc1)c1ccc(C(=O)O)c(O)c1)S(=O)(=O)c1c(F)c(F)c(F)c(F)c1F`, the inhibition result is “Active”.
As for `Cc1cc(C(=O)O)cc(C)c1N(Cc1ccc(C2CCCCC2)cc1)C(=O)CN(C)S(=O)(=O)c1c(F)c(F)c(F)c(F)c1F`, the inhibition result was “inactive”.
As to `CN([C@H](CC(=O)O)C(=O)N(Cc1ccc(C2CCCCC2)cc1)c1ccc(C(=O)O)c(O)c1)S(=O)(=O)c1c(F)c(F)c(F)c(F)c1F`, the inhibition entry is “Active”.
For `C[C@H](C(=O)N(Cc1ccc(C2CCCCC2)cc1)c1ccc(C(=O)O)c(F)c1)N(C)S(=O)(=O)c1c(F)c(F)c(F)c(F)c1F`, the inhibition result was “inactive”.
`CC[C@H](C(=O)N(Cc1ccc(C2CCCCC2)cc1)c1ccc(C(=O)O)c(O)c1)N(C)S(=O)(=O)c1c(F)c(F)c(F)c(F)c1F`: the inhibition entry is “Active”.
On to `CN(CC(=O)N(Cc1ccc(C2CCCCC2)cc1)c1ncc(C(=O)O)o1)S(=O)(=O)c1c(F)c(F)c(F)c(F)c1F`, for which the inhibition entry was “inactive”.
With `O=C(O)c1ccc(N(Cc2ccc(C3CCCCC3)cc2)C(=O)[C@H]2CCCN2C(=O)c2c(F)c(F)c(F)c(F)c2F)cc1O`, the inhibition entry was “inactive”.
For the compound `O=C(O)c1ccc(N(Cc2ccc(C3CCCCC3)cc2)C(=O)[C@H]2CCCN2S(=O)(=O)c2c(F)cc(F)c(F)c2F)cc1O`, the inhibition result is “inactive”.
As for `O=C(O)c1ccc(N(Cc2ccc(C3CCCCC3)cc2)C(=O)[C@H]2CCCN2Cc2c(F)c(F)c(F)c(F)c2F)cc1O`, the inhibition entry is “inactive”.
As for `C[C@H](C(=O)N(Cc1ccc(C2CCCCC2)cc1)c1ccc2cn[nH]c2c1)N(C)S(=O)(=O)c1c(F)c(F)c(F)c(F)c1F`, the inhibition result is “inactive”.
